Here are results for five compounds from paper PMC3288198 (ACS Chemical Biology, 2011).

The structures appear in SMILES notation. Read-outs that look alike come from different tables or passages of the source.

For series [1], the target named is T1, HDAC7 (Homo sapiens, UniProt Q8WUI4).
T1 sequence (Q8WUI4 1-952): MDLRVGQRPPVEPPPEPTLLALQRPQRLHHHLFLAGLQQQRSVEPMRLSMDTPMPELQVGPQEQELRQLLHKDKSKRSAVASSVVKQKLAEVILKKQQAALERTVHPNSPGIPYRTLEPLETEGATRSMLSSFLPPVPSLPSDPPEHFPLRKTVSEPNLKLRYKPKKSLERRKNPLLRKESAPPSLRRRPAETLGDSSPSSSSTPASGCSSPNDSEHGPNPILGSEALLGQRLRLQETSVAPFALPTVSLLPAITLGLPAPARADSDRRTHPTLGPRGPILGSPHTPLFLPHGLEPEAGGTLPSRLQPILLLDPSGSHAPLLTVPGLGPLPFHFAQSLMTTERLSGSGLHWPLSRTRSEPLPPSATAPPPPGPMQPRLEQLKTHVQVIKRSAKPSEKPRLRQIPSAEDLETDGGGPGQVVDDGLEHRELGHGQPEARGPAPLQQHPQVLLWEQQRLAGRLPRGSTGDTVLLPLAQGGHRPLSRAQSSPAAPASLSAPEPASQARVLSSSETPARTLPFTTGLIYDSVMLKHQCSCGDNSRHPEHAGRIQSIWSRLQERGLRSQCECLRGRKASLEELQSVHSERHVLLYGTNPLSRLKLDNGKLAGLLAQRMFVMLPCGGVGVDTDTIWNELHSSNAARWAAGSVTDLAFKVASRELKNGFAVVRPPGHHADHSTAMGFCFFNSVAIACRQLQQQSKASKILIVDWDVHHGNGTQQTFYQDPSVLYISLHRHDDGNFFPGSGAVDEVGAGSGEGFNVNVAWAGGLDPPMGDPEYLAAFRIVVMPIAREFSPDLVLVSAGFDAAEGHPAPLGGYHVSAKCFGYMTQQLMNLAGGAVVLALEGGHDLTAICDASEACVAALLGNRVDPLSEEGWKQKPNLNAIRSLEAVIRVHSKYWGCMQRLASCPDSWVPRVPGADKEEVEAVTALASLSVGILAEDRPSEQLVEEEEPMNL
Description: HDAC deacetylase homogenous fluorescence assay, HDAC7. The format is biochemical.

Series [2] addresses T2, HDAC6 (Homo sapiens, UniProt Q9UBN7).
T2 sequence (Q9UBN7 1-1215): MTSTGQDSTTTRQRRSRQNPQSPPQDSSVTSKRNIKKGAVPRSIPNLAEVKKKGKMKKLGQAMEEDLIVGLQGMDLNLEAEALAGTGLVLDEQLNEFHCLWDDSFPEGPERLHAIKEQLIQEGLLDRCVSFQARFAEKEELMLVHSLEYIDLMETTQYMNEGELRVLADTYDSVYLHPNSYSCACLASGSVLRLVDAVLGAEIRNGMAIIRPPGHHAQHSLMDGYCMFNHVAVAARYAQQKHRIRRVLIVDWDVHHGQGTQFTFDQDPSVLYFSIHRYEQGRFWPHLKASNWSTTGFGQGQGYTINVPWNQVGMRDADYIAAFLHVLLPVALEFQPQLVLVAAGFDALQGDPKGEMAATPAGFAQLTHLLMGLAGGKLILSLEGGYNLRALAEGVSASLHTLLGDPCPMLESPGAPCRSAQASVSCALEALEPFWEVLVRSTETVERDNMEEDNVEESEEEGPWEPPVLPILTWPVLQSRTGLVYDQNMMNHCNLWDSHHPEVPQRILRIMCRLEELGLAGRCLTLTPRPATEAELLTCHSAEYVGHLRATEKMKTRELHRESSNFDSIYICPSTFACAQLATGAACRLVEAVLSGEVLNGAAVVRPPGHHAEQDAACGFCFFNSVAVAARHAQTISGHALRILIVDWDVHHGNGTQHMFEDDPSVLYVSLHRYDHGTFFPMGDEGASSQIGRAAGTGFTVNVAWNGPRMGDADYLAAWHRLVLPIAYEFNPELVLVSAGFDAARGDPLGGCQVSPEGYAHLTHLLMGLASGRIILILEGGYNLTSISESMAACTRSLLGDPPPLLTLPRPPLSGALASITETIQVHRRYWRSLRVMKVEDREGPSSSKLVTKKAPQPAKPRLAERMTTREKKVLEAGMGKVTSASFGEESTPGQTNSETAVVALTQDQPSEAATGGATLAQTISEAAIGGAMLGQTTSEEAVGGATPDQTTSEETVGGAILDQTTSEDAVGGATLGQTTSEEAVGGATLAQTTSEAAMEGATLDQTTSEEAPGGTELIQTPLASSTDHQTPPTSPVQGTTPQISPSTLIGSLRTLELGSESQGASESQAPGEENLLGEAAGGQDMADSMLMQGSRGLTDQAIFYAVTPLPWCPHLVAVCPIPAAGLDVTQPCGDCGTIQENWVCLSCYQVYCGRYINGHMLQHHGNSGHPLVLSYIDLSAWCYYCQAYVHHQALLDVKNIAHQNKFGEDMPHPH
Description: HDAC deacetylase homogenous fluorescence assay, HDAC6. The format is biochemical. Put shortly: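 Baculovirus-expressed recombinant human enzyme (HDAC3 as HDAC3/N-CoR2 complex) incubated with serially diluted test compound over a 12-point titration. Substrate: acetylated AMC-K(Ac)GL. Deacetylated product cleaved by lysine peptidase to free MCA, read at ex 355/em 460 nm. Data normalised to control plate by plate. IC50 and SD from non-linear regression; Ki via Cheng-Prusoff, Ki = IC50/(1+[S]/Km).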

The target in series [3] is HDAC4 (Homo sapiens, UniProt P56524). Nature of the series: HDAC deacetylase homogenous fluorescence assay, HDAC4. The format is biochemical.
Sequence of HDAC4 (P56524 whole entry): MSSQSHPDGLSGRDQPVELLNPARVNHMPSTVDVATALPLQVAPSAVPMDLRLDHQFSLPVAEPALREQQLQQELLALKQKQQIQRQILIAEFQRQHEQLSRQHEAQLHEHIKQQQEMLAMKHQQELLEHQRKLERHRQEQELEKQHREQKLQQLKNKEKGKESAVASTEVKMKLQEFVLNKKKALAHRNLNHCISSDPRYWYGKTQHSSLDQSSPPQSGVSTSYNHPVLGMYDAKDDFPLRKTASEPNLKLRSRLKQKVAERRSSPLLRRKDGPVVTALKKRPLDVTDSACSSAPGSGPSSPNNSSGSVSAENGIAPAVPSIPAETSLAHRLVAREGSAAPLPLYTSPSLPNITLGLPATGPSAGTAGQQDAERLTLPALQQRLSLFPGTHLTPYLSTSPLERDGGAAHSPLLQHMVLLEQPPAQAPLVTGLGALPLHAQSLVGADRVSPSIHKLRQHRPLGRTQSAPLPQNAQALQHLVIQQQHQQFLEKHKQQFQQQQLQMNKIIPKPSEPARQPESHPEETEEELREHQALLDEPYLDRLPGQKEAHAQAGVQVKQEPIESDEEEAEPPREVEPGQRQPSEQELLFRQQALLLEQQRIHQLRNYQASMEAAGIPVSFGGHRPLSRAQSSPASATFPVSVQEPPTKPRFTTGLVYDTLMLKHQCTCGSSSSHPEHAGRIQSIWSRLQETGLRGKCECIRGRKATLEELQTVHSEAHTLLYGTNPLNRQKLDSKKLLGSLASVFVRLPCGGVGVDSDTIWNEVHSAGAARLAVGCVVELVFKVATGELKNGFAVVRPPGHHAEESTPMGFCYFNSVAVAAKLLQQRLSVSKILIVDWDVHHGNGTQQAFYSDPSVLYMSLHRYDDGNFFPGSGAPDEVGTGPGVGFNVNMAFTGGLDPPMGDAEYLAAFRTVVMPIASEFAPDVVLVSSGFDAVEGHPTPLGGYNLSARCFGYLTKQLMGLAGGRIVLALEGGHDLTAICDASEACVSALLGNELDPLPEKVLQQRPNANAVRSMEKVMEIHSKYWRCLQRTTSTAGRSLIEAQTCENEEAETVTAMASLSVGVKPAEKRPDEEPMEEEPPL
Series [4] deals with acetylated histone H3 and H4. Description: Western blot of acetylated histone H3/H4 in MV4-11 cells. The format is cell-based, human. Put shortly:
(§1)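 MV4-11 cells (10% heat-inactivated FBS, 37°C, 5% CO2) treated with test compound at a range of concentrations. Washed in cold HBSS and lysed 30 min in low-salt Tris pH 7.4 buffer with protease/phosphatase inhibitors and 1 μM TSA, then sonicated. LDS-denatured lysates run on 4–12% gradient gels. Probes: acetyl-H3, acetyl-H4, total H3, acetyl-α-tubulin, tubulin. HRP secondary, ECL read-out.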
Background: In western blotting, separated proteins are transferred to a membrane and probed.

Series [5] relates to non-proliferating PBMC (no mitogen stimulation). Description: Viability of resting PBMC. The format is cell-based, human.
Series [6] deals with acetylated tubulin. Description: Western blot of acetylated tubulin in MV4-11 cells. The format is cell-based, human. Put shortly: as §1
Series [7] concerns ubiquitinated protein. Description: Western blot of total ubiquitinated protein in MV4-11 cells. The series is classed as cell-based, human. The following applies: within 3 hr.
The mark [8] stands for this setting: read-out: HDAC7 IC50, 12 point titration, trifluoroacetylated substrate.
[9] abbreviates: read-out: HDAC7 Ki, converted from IC50 using Cheng-Prusoff equation.
The mark [10] stands for this setting: read-out: HDAC6 IC50, 12 point titration, acetylated substrate.
Setting [11] is: read-out: HDAC6 Ki, converted from IC50 using Cheng-Prusoff equation.
Setting [12] is: read-out: HDAC4 IC50, 12 point titration, trifluoroacetylated substrate.
The mark [13] stands for this setting: read-out: HDAC4 Ki, converted from IC50 using Cheng-Prusoff equation.

A word on the IC50: it is the midpoint of a concentration-inhibition curve. Usually Ki stands for a measure of affinity in units of concentration, obtained from inhibition or displacement. Take `OC[C@H]1O[C@H]([S-])[C@H](O)[C@@H](O)[C@@H]1O.[Au+]` [Aurothioglucose, 1-thio-D-glucopyronaose gold salt]: the concentration for half-maximal inhibition (IC50) was 22.4 ± 4.4 µM in series [1] (setting [8]), 14.4 ± 5.8 µM in series [2] (setting [10]) and 4.1 ± 2.1 µM in series [3] (setting [12]). In addition, the Ki in series [1] (setting [9]) worked out at 6.35 µM; in series [2] (setting [11]), 3.49 µM; in series [3] (setting [13]), 0.7 µM.

With `COc1ccc2c(c1)CC[C@@H]1[C@@H]2CC[C@]2(C)[C@@H](NCCCCCCN3C(=O)C=CC3=O)CC[C@@H]12` [U-73122, 1-[6-[[(17beta)-3-methoxyestra-1,3,5([10])-trien-17-yl]amion]hexyl]-1H-pyrrole-2,5-dione], the IC50 is more than 180 µM in series [1] (setting [8]), 45.2 ± 12.6 µM in series [2] (setting [10]) and 31.2 ± 0.2 µM in series [3] (setting [12]). In addition, the values for the Ki in series [2] (setting [11]) and in series [3] (setting [13]) were 11 µM and 5.33 µM, respectively.

For the compound `NC(N)=Nc1ccc2[nH]c3c(c2c1)C[C@@]1(O)[C@H]2Cc4ccc(O)c5c4[C@@]1(CCN2CC1CC1)[C@H]3O5` [GNTI, guanidinyl-naltrindole di-trifluoroacetate], the values for the IC50 in series [1] (setting [8]), in series [2] (setting [10]) and in series [3] (setting [12]) were 18.9 ± 1 µM, more than 180 µM and 13.4 ± 1.6 µM, respectively. The Ki in series [1] (setting [9]) was 5.36 µM; in series [3] (setting [13]), 2.29 µM.

In the case of `O=c1c2ccccc2[se]n1-c1ccccc1` [Ebselen, 2-phenyl-1,2-benzisoselenazol-3(2H)-one], the concentration for half-maximal inhibition (IC50) was determined as 10.9 ± 2.2 µM in series [1], 12.8 ± 2.6 µM in series [2] and 1.2 ± 0.2 µM in series [3]. The Ki in series [1] is 3.09 µM; in series [2], 3.1 µM; in series [3], 0.2 µM.

Turning to `O=C1C(SCCO)=C(SCCO)C(=O)c2ccccc21` [NSC-95397, 2,3-bis[(2-Hydroxyethyl)thio]-1,4-naphthoquinone], the IC50 was determined as 13.1 ± 4.3 µM in series [1], 12.7 ± 2.5 µM in series [2] and 7.2 ± 2.8 µM in series [3]. Further, the Ki in series [1] was determined as 3.72 µM; in series [2], 3.07 µM; in series [3], 1.23 µM. Besides, the “effect on acetylated histone H3/H4 levels” value in series [4] was “without an increase in acetylated histone levels”. Further, the “effect on resting (non-proliferating) PBMC viability” value in series [5] was “inactive”; in series [5] (listed as NSC) it was “not affected”. Moreover, the “induction of acetylated tubulin” value in series [6] is “induces hyperacetylated tubulin”. In series [7], the “total ubiquitinated protein level” value is on record as “increase in total ubiquitinated protein level”.
